Experimental data taken from ChEMBL document CHEMBL4330096, “Discovery of potent and selective 5-azaindazole inhibitors of leucine-rich repeat kinase 2 (LRRK2) - Part 1” (Bioorg Med Chem Lett, 2019).

How the values were obtained:
[1] = target: AMP-activated protein kinase, AMPK (Homo sapiens) (UniProt P54646+O43741+P54619+Q9UGJ0+Q9Y478+Q13131+Q9UGI9); assay: Inhibition of AMPK (unknown origin) at 10 uM relative to control; format: protein-complex assay
In short: (§1)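 Single-point screen of each compound against a panel of 59 protein kinases, at 1 or 10 μM. The panel data are also summarised as a rescaled geometric mean selectivity score.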

[2] = target: T1, Eukaryotic elongation factor 2 kinase (Homo sapiens) (UniProt O00418); assay: Inhibition of EF2K (unknown origin) at 10 uM relative to control; in short: as §1
T1 sequence (whole entry): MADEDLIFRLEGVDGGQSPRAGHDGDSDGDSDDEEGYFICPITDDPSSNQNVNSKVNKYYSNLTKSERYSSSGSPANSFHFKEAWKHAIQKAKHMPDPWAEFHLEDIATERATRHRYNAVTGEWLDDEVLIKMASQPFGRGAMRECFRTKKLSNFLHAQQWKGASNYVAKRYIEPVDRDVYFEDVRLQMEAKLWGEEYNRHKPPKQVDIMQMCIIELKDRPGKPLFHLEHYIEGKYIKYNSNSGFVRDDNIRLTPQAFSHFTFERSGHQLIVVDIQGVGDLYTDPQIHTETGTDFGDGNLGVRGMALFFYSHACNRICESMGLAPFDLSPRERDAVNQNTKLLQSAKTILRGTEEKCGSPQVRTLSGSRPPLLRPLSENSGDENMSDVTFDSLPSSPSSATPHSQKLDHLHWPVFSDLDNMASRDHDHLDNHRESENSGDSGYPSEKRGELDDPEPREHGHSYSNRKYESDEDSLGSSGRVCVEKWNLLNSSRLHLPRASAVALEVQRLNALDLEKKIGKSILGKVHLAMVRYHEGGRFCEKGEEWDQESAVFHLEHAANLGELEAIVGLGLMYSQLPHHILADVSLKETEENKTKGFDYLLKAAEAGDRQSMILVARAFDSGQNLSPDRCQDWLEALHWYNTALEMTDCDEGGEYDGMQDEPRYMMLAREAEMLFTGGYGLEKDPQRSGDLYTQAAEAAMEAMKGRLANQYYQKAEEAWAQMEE

[3] = target: Serine/threonine-protein kinase 26 (Homo sapiens) (UniProt Q9P289); assay: Inhibition of MST4 (unknown origin) at 10 uM relative to control
In short: (§2)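 Single-concentration screen of each compound against a 59-protein-kinase panel, run at 10 µM or 1 µM. Activity relative to control is shown as a heat map across the panel.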

[4] = target: Mitogen-activated protein kinase 14 (Homo sapiens) (UniProt Q16539); assay: Inhibition of p38a MAPK (unknown origin) at 10 uM relative to control
In short: (§3)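 Single-concentration screen across a panel of 59 protein kinases, with each compound tested at one fixed concentration. The read-out is residual kinase activity relative to control. Panel results are also condensed into a rescaled geometric mean (RGM) selectivity score.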

[5] = target: Serine/threonine-protein kinase pim-1 (Homo sapiens) (UniProt P11309); assay: Inhibition of PIM1 (unknown origin) at 10 uM relative to control; in short: as §2
[6] = target: RAC-alpha serine/threonine-protein kinase (Homo sapiens) (UniProt P31749); assay: Inhibition of PKBa (unknown origin) at 10 uM relative to control; in short: as §2
[7] = target: Protein kinase C alpha type (Homo sapiens) (UniProt P17252); assay: Inhibition of PKCa (unknown origin) at 10 uM relative to control; in short: as §2
[8] = target: T2, Protein kinase C zeta type (Homo sapiens) (UniProt Q05513); assay: Inhibition of PKCz (unknown origin) at 10 uM relative to control; in short: as §2
T2 sequence (whole entry): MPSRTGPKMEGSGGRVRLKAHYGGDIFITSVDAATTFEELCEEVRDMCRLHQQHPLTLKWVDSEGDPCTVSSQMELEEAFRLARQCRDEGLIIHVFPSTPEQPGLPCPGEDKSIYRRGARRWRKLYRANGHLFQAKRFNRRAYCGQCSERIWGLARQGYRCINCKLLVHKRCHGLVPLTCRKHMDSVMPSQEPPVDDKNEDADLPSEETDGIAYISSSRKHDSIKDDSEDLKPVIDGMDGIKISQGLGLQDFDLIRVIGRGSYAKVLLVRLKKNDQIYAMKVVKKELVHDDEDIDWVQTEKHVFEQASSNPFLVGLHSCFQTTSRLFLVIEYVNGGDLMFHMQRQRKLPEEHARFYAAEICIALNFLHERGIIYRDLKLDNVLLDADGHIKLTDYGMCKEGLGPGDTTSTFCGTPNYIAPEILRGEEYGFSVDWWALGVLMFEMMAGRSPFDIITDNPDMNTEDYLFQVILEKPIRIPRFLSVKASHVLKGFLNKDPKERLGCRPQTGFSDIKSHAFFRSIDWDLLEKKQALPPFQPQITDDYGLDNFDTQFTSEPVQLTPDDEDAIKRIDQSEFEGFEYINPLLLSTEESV

[9] = target: Serine/threonine-protein kinase PLK1 (Homo sapiens) (UniProt P53350); assay: Inhibition of PLK1 (unknown origin) at 10 uM relative to control; in short: as §2
[10] = target: Serine/threonine-protein kinase N2 (Homo sapiens) (UniProt Q16513); assay: Inhibition of PRK2 (unknown origin) at 10 uM relative to control; in short: as §2
[11] = target: Ribosomal protein S6 kinase alpha-3 (Homo sapiens) (UniProt P51812); assay: Inhibition of RSK2 (unknown origin) at 10 uM relative to control; in short: as §3
Chain of Ribosomal protein S6 kinase alpha-3 (Homo sapiens) (P51812 whole entry): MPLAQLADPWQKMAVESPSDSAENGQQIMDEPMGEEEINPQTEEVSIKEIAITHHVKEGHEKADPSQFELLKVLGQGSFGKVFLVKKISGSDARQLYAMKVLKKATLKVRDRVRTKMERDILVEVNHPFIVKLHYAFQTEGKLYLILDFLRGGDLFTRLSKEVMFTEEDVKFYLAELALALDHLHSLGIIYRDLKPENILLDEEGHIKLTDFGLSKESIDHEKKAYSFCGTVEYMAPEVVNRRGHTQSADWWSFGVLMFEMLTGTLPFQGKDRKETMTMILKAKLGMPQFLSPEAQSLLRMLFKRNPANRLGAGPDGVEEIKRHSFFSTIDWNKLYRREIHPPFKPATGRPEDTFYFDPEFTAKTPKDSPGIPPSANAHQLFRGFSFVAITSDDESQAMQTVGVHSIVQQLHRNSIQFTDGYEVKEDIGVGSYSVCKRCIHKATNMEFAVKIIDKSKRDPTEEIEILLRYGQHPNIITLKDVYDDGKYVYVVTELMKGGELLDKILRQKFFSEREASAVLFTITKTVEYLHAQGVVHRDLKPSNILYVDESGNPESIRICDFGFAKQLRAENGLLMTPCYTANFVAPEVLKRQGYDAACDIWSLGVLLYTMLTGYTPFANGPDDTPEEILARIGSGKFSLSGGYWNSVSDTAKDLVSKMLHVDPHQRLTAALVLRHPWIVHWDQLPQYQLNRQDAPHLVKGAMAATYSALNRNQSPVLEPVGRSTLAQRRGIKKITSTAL

Chain of Serine/threonine-protein kinase pim-1 (Homo sapiens) (P11309 whole entry, looked up): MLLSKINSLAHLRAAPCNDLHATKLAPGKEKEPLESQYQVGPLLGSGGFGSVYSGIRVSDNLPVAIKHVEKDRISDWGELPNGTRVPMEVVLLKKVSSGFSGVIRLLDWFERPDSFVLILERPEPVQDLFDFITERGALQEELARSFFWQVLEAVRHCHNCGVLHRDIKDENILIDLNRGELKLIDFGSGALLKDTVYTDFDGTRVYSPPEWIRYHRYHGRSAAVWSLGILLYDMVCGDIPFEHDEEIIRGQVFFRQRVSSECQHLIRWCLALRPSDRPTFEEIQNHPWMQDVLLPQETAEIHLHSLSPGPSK
Chain of Serine/threonine-protein kinase 26 (Homo sapiens) (Q9P289 2-416 limits assumed): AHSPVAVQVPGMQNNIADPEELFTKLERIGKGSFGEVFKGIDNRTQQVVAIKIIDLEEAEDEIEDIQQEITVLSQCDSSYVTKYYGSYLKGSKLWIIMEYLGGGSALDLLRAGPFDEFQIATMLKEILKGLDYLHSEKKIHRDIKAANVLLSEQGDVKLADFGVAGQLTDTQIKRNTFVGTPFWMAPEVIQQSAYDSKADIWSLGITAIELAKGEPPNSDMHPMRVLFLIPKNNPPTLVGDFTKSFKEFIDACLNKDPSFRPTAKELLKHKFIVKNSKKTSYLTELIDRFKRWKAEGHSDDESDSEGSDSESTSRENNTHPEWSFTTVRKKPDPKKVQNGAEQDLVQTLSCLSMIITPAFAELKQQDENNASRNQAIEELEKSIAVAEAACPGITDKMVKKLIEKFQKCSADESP
Chain of Mitogen-activated protein kinase 14 (Homo sapiens) (Q16539 whole entry): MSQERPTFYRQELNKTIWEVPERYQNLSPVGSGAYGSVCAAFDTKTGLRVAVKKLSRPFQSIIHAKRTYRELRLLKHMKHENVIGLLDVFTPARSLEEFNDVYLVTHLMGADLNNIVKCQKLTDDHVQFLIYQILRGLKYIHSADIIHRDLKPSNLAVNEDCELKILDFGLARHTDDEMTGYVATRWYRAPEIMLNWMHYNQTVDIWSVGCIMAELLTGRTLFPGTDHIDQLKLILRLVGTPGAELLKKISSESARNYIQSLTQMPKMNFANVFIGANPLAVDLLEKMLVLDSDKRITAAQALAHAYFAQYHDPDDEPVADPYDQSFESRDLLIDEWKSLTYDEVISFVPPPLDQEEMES
Chain of Serine/threonine-protein kinase PLK1 (Homo sapiens) (P53350 whole entry): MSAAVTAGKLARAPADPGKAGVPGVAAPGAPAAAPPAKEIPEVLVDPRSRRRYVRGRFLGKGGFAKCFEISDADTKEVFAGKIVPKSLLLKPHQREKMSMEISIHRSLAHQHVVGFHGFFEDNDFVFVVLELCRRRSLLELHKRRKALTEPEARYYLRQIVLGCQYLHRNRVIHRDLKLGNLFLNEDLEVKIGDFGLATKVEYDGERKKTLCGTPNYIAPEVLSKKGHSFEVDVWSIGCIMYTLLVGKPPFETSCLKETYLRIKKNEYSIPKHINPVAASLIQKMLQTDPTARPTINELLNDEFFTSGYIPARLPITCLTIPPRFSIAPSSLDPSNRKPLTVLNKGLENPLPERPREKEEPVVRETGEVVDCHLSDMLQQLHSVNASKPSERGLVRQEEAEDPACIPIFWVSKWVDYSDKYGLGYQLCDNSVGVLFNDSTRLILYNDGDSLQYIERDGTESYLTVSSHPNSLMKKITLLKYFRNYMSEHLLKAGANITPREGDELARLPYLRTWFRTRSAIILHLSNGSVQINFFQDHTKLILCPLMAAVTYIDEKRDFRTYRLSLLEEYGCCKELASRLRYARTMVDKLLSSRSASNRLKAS
Chain of RAC-alpha serine/threonine-protein kinase (Homo sapiens) (P31749 whole entry): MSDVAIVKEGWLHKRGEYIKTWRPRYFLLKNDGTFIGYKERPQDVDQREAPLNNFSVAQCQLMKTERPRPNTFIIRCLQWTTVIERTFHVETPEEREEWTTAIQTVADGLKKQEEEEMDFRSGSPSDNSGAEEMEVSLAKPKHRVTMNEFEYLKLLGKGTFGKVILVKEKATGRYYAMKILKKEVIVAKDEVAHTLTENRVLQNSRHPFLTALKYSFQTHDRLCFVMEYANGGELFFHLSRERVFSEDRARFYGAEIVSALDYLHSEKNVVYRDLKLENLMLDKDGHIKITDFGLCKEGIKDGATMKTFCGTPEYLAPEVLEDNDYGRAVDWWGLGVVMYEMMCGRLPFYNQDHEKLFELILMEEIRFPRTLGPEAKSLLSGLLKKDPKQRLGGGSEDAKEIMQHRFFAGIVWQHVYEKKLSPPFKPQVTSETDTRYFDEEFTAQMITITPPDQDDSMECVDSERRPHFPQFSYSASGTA
Chain of Serine/threonine-protein kinase N2 (Homo sapiens) (Q16513 whole entry, looked up): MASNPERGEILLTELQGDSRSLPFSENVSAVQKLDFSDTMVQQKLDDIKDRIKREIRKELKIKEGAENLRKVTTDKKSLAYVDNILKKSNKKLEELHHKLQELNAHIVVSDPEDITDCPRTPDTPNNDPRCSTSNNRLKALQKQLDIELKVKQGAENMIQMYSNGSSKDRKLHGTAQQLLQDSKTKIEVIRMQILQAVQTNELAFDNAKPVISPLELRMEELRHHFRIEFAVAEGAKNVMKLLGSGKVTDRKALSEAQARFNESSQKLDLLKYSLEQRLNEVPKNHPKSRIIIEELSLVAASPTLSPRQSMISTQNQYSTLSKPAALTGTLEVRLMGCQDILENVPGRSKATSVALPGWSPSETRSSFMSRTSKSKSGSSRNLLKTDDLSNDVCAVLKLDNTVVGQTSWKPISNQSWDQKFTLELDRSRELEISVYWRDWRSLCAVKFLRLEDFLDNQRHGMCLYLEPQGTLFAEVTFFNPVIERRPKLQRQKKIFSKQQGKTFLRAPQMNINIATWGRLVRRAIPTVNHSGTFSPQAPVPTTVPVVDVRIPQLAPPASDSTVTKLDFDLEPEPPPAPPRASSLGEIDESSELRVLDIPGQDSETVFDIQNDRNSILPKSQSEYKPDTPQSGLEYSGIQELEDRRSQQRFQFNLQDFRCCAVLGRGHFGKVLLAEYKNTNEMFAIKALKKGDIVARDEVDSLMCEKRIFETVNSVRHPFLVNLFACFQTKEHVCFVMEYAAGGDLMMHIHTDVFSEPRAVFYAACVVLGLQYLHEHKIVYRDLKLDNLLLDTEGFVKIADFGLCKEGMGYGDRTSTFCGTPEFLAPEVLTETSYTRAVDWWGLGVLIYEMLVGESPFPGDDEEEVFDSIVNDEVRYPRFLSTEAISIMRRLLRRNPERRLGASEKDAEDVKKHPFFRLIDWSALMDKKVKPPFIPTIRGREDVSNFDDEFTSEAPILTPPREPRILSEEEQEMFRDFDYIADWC

SMILES	inhibition [1]	inhibition [2]	inhibition [3]	inhibition [4]	inhibition [5]	inhibition [6]	inhibition [7]	inhibition [8]	inhibition [9]	inhibition [10]	inhibition [11]
Cc1n[nH]c2ccnc(NC3CCCCC3)c12	29%	0%	51%	9%	66%	29%	25%	0%	34%	63%	51%
Cc1n[nH]c2ccnc(Nc3ccc4ncsc4c3)c12				0%							73%
Cc1n[nH]c2ccnc(Nc3ccccc3F)c12	56%	0%	28%	10%	67%	34%	26%	0%	72%	50%	38%
Cc1n[nH]c2ccnc(OC3CCCCC3)c12	82%	0%	48%	0%	60%	55%	61%	19%	53%	92%	73%
